# Data from ChEMBL document CHEMBL5058577, “EUbOPEN Chemogenomics Library 2 (Multiplex)” (2022).
# Tested on: HEK-293T
# Experiment: Multiplex assay against HEK293T
# Assay type: toxicity, cell-based
# Conditions: human
# Summary of the method: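 Cells were classed with CellPathfinder machine-learning gating, first as Hoechst high-intensity objects or normal cells, then (normal cells) as healthy, pyknosed or fragmented nuclei, and finally (pyknosed cells) as mitotic or apoptotic. Staining of live cells at seeding used Hoechst33342, BioTracker Green Microtubule Cytoskeleton Dye, MitoTracker Red and Annexin V Alexa Fluor 680, with imaging on a CQ1 microscope at 37°C and 5% CO2 after compound addition. Tubulin, mitochondrial-mass and membrane-permeability phenotypes are per cents of healthy-nucleus cells.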
# [1] = 12 h, 1 µM, compound concentration 1 uM, replicate 1
# [2] = 12 h, 1 µM, compound concentration 1 uM, replicate 2
# [3] = 12 h, 10 µM, compound concentration 10 uM, replicate 1
# [4] = 12 h, 10 µM, compound concentration 10 uM, replicate 2
# [5] = 24 h, 1 µM, compound concentration 1 uM, replicate 1
# [6] = 24 h, 1 µM, compound concentration 1 uM, replicate 2
# [7] = 24 h, 10 µM, compound concentration 10 uM, replicate 1
# [8] = 24 h, 10 µM, compound concentration 10 uM, replicate 2
# [9] = 48 h, 1 µM, compound concentration 1 uM, replicate 1
# [10] = 48 h, 1 µM, compound concentration 1 uM, replicate 2
# [11] = 48 h, 10 µM, compound concentration 10 uM, replicate 1
# [12] = 48 h, 10 µM, compound concentration 10 uM, replicate 2
smiles,measurement,setting,value
Cc1c(Cc2ccc3ccccc3n2)c2cc(F)ccc2n1CC(=O)O [TIMAPIPRANT],Population Apoptotic (%),[1],42%
same,Population Fragmented Nuclei (%),[1],7%
same,Population Healthy Nuclei (%),[1],80%
same,Population Hoechst High Intensity Objects (%),[1],10%
same,Population Membrane Permeable-Phenotype (%),[1],0%
same,Population Mitochondria Different-Phenotype (%),[1],36%
same,Population Mitotic Cells (%),[1],57%
same,Population Normal (%),[1],89%
same,Population Pyknosed Nuclei (%),[1],11%
same,Population Tubulin-Different-Phenotype (%),[1],20%
same,Total Cell Count,[1],394
same,Population Fragmented Nuclei (%),[2],6%
same,Population Hoechst High Intensity Objects (%),[2],7%
same,Population Mitochondria Different-Phenotype (%),[2],55%
same,Population Normal (%),[2],92%
same,Population Pyknosed Nuclei (%),[2],12%
same,Population Tubulin-Different-Phenotype (%),[2],16%
same,Total Cell Count,[2],280
same,Population Apoptotic (%),[3],32%
same,Population Fragmented Nuclei (%),[3],7%
same,Population Healthy Nuclei (%),[3],78%
same,Population Hoechst High Intensity Objects (%),[3],6%
same,Population Membrane Permeable-Phenotype (%),[3],0%
same,Population Mitochondria Different-Phenotype (%),[3],55%
same,Population Mitotic Cells (%),[3],67%
same,Population Normal (%),[3],93%
same,Population Pyknosed Nuclei (%),[3],14%
same,Population Tubulin-Different-Phenotype (%),[3],38%
same,Total Cell Count,[3],434
same,Population Apoptotic (%),[4],33%
same,Population Fragmented Nuclei (%),[4],6%
same,Population Hoechst High Intensity Objects (%),[4],5%
same,Population Mitochondria Different-Phenotype (%),[4],63%
same,Population Mitotic Cells (%),[4],66%
same,Population Normal (%),[4],94%
same,Population Pyknosed Nuclei (%),[4],15%
same,Population Tubulin-Different-Phenotype (%),[4],28%
same,Total Cell Count,[4],354
same,Population Apoptotic (%),[5],31%
same,Population Fragmented Nuclei (%),[5],10%
same,Population Healthy Nuclei (%),[5],81%
same,Population Hoechst High Intensity Objects (%),[5],4%
same,Population Membrane Permeable-Phenotype (%),[5],1%
same,Population Mitochondria Different-Phenotype (%),[5],20%
same,Population Mitotic Cells (%),[5],68%
same,Population Normal (%),[5],95%
same,Population Pyknosed Nuclei (%),[5],8%
same,Population Tubulin-Different-Phenotype (%),[5],15%
same,Total Cell Count,[5],516
same,Population Apoptotic (%),[6],53%
same,Population Fragmented Nuclei (%),[6],7%
same,Population Healthy Nuclei (%),[6],83%
same,Population Hoechst High Intensity Objects (%),[6],5%
same,Population Membrane Permeable-Phenotype (%),[6],0%
same,Population Mitochondria Different-Phenotype (%),[6],38%
same,Population Mitotic Cells (%),[6],46%
same,Population Normal (%),[6],94%
same,Total Cell Count,[6],381
same,Population Apoptotic (%),[7],32%
same,Population Fragmented Nuclei (%),[7],7%
same,Population Healthy Nuclei (%),[7],78%
same,Population Hoechst High Intensity Objects (%),[7],4%
same,Population Membrane Permeable-Phenotype (%),[7],0%
same,Population Mitochondria Different-Phenotype (%),[7],31%
same,Population Mitotic Cells (%),[7],67%
same,Population Normal (%),[7],95%
same,Population Pyknosed Nuclei (%),[7],13%
same,Population Tubulin-Different-Phenotype (%),[7],28%
same,Total Cell Count,[7],560
same,Population Apoptotic (%),[8],37%
same,Population Fragmented Nuclei (%),[8],12%
same,Population Healthy Nuclei (%),[8],77%
same,Population Hoechst High Intensity Objects (%),[8],5%
same,Population Mitochondria Different-Phenotype (%),[8],44%
same,Population Mitotic Cells (%),[8],62%
same,Population Normal (%),[8],94%
same,Population Pyknosed Nuclei (%),[8],10%
same,Population Tubulin-Different-Phenotype (%),[8],20%
same,Total Cell Count,[8],475
same,Population Apoptotic (%),[9],26%
same,Population Fragmented Nuclei (%),[9],13%
same,Population Healthy Nuclei (%),[9],78%
same,Population Hoechst High Intensity Objects (%),[9],2%
same,Population Membrane Permeable-Phenotype (%),[9],1%
same,Population Mitochondria Different-Phenotype (%),[9],9%
same,Population Mitotic Cells (%),[9],73%
same,Population Normal (%),[9],97%
same,Population Pyknosed Nuclei (%),[9],8%
same,Population Tubulin-Different-Phenotype (%),[9],6%
same,Total Cell Count,[9],799
same,Population Apoptotic (%),[10],17%
same,Population Fragmented Nuclei (%),[10],15%
same,Population Healthy Nuclei (%),[10],76%
same,Population Hoechst High Intensity Objects (%),[10],3%
same,Population Membrane Permeable-Phenotype (%),[10],0%
same,Population Mitochondria Different-Phenotype (%),[10],25%
same,Population Mitotic Cells (%),[10],82%
same,Population Normal (%),[10],96%
same,Population Tubulin-Different-Phenotype (%),[10],12%
same,Total Cell Count,[10],566
same,Population Apoptotic (%),[11],33%
same,Population Fragmented Nuclei (%),[11],10%
same,Population Healthy Nuclei (%),[11],79%
same,Population Hoechst High Intensity Objects (%),[11],4%
same,Population Membrane Permeable-Phenotype (%),[11],1%
same,Population Mitochondria Different-Phenotype (%),[11],24%
same,Population Mitotic Cells (%),[11],66%
same,Population Normal (%),[11],95%
same,Population Pyknosed Nuclei (%),[11],9%
same,Population Tubulin-Different-Phenotype (%),[11],17%
same,Total Cell Count,[11],752
same,Population Apoptotic (%),[12],36%
same,Population Fragmented Nuclei (%),[12],14%
same,Population Healthy Nuclei (%),[12],78%
same,Population Membrane Permeable-Phenotype (%),[12],0%
same,Population Mitochondria Different-Phenotype (%),[12],33%
same,Population Mitotic Cells (%),[12],63%
same,Population Pyknosed Nuclei (%),[12],6%
same,Population Tubulin-Different-Phenotype (%),[12],16%
same,Total Cell Count,[12],630
